In ChEMBL document CHEMBL1146345, “Synthesis and evaluation of novel 1-(1H-1,2,4-triazol-1-yl)-2-(2,4-difluorophenyl)-3-[(4-substitutedphenyl)-piperazin-1-yl]-propan-2-ols as antifungal agents” (2007) one finds MIC80 data, which are given here for 18 molecules.

The structures appear in SMILES notation. In brackets after ≈: the same amount, converted by molar mass.

The MIC80 is the lowest concentration that inhibits either 80% of growth or 80% of the strains tested, depending on the study.

What all share (format): functional
For one test, the system named is Candida albicans. As to the kind of experiment: Antifungal activity against Candida albicans after 24 hrs by microbroth dilution method. Summed up: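 Broth microdilution following NCCLS methods, with drug dilutions in growth medium. Inoculated plates were incubated at 35 C and read at 24 h. MIC80 is the first well showing roughly 80% less growth than the drug-free well. Fluconazole and itraconazole served as positive controls.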
Background: In broth dilution the organism is exposed to a series of concentrations in liquid medium.

The test system of the next test is Candida parapsilosis. Nature of the test: Antifungal activity against Candida parapsilosis ATCC 22019 by micro-broth dilution method. The note with it: Lodderomyces parapsilosis. In a few lines:
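Candida parapsilosis ATCC22019 was the quality-control strain tested in every assay. Microbroth dilution followed NCCLS methods, with incubation at 35 C in growth medium. MIC80 is the first well with about 80% growth reduction relative to the drug-free control. Fluconazole and itraconazole were the positive controls.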

The next test deals with Cryptococcus neoformans. As to the kind of experiment: Antifungal activity against Cryptococcus neoformans after 72 hrs by micro-broth dilution method. In a few lines: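 Cryptococcus neoformans was tested by NCCLS broth microdilution, with drug diluted in growth medium and incubation at 35 C. MIC was read at 72 h as MIC80, the first well with about 80% growth reduction compared with the drug-free well. Fluconazole and itraconazole were the positive controls.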

Another test relates to Candida tropicalis. Nature of the test: Antifungal activity against Candida tropicalis by micro-broth dilution method. In a few lines: (§1)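 NCCLS microbroth dilution: drugs diluted in growth medium, inoculated, then incubated at 35 C. The endpoint was MIC80, the first well with approximately 80% less growth than the drug-free well. Fluconazole and itraconazole were run as positive controls.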

The subject of the next test is Pichia kudriavzevii. As to the kind of experiment: Antifungal activity against Candida krusei ATCC 6258 by micro-broth dilution method. In a few lines: as §1
In a further test the test system is Nakaseomyces glabratus. Nature of the test: Antifungal activity against Torulopsis glabrata by micro-broth dilution method. Summed up: as §1

Turning to `COc1cccc(/C=N/c2ccc(N3CCN(CC(O)(Cn4cncn4)c4ccc(F)cc4F)CC3)cc2)c1O` (stereo not drawn), the MIC80 is above 64 µg/mL in the test on Candida albicans; 4 µg/mL (≈ 7.29 µM) with Candida parapsilosis; 64 µg/mL (≈ 117 µM) with Cryptococcus neoformans; above 64 µg/mL in the test on Candida tropicalis; 16 µg/mL (≈ 29.2 µM) with Pichia kudriavzevii; 16 µg/mL (≈ 29.2 µM) against Nakaseomyces glabratus.

As to `Oc1ccc(/C=N/c2ccc(N3CCN(CC(O)(Cn4cncn4)c4ccc(F)cc4F)CC3)cc2)cc1` (stereo not drawn), the MIC80 against Candida albicans was 32 µg/mL (≈ 61.7 µM); in the test on Candida parapsilosis, 1 µg/mL (≈ 1.93 µM); against Cryptococcus neoformans it was 4 µg/mL (≈ 7.71 µM); with Candida tropicalis, above 64 µg/mL; with Pichia kudriavzevii, 4 µg/mL (≈ 7.71 µM); against Nakaseomyces glabratus, 8 µg/mL (≈ 15.4 µM).

For the molecule `O=[N+]([O-])c1ccc(/C=N/c2ccc(N3CCN(CC(O)(Cn4cncn4)c4ccc(F)cc4F)CC3)cc2)cc1` (stereo not drawn), the MIC80 is above 64 µg/mL with Candida albicans; 4 µg/mL (≈ 7.31 µM) in the test on Candida parapsilosis; above 64 µg/mL with Cryptococcus neoformans; above 64 µg/mL against Candida tropicalis; 4 µg/mL (≈ 7.31 µM) in the test on Pichia kudriavzevii; 8 µg/mL (≈ 14.6 µM) against Nakaseomyces glabratus.

As for `OC(CN1CCN(c2ccc(/N=C/c3ccc(Br)cc3)cc2)CC1)(Cn1cncn1)c1ccc(F)cc1F` (stereo not drawn), the MIC80 with Candida albicans is 64 µg/mL (≈ 110 µM); with Candida parapsilosis, 2 µg/mL (≈ 3.44 µM); with Cryptococcus neoformans, 32 µg/mL (≈ 55 µM); in the test on Candida tropicalis it was above 64 µg/mL; in the test with Pichia kudriavzevii it was 8 µg/mL (≈ 13.8 µM); with Nakaseomyces glabratus, above 64 µg/mL.

On to `Cc1ccc(/C=N/c2ccc(N3CCN(CC(O)(Cn4cncn4)c4ccc(F)cc4F)CC3)c(F)c2)cc1` (stereo not drawn), for which the MIC80 was 16 µg/mL (≈ 29.9 µM) against Candida albicans; 32 µg/mL (≈ 59.9 µM) in the test on Candida parapsilosis; 8 µg/mL (≈ 15 µM) in the test with Cryptococcus neoformans; above 64 µg/mL against Candida tropicalis; 16 µg/mL (≈ 29.9 µM) against Pichia kudriavzevii; 16 µg/mL (≈ 29.9 µM) against Nakaseomyces glabratus.

As for `OC(CN1CCN(c2ccc(/N=C/c3ccc(Cl)cc3)cc2)CC1)(Cn1cncn1)c1ccc(F)cc1F` (stereo not drawn), the MIC80 against Candida albicans is 0.5 µg/mL (≈ 0.931 µM); in the test with Candida parapsilosis, 1 µg/mL (≈ 1.86 µM); against Cryptococcus neoformans, 32 µg/mL (≈ 59.6 µM); in the test on Candida tropicalis, above 64 µg/mL; against Pichia kudriavzevii, 4 µg/mL (≈ 7.45 µM); with Nakaseomyces glabratus it was above 64 µg/mL.

Take `OC(CN1CCN(c2ccc(/N=C/c3ccc(F)cc3)cc2)CC1)(Cn1cncn1)c1ccc(F)cc1F` (stereo not drawn): the MIC80 in the test on Candida albicans is 64 µg/mL (≈ 123 µM); with Candida parapsilosis it was 2 µg/mL (≈ 3.84 µM); with Cryptococcus neoformans, 4 µg/mL (≈ 7.68 µM); in the test with Candida tropicalis it was above 64 µg/mL; against Pichia kudriavzevii, 16 µg/mL (≈ 30.7 µM); in the test on Nakaseomyces glabratus, above 64 µg/mL.

With `OC(CN1CCN(c2ccc(/N=C/c3ccc(Cl)c(Cl)c3)cc2)CC1)(Cn1cncn1)c1ccc(F)cc1F` (stereo not drawn), the MIC80 against Candida albicans was 1 µg/mL (≈ 1.75 µM); against Candida parapsilosis, 8 µg/mL (≈ 14 µM); against Cryptococcus neoformans, above 64 µg/mL; against Candida tropicalis, above 64 µg/mL; against Pichia kudriavzevii it was 16 µg/mL (≈ 28 µM); in the test with Nakaseomyces glabratus, above 64 µg/mL.

For the molecule `OC(CN1CCN(c2ccc(/N=C/c3ccc(Br)cc3)cc2F)CC1)(Cn1cncn1)c1ccc(F)cc1F` (stereo not drawn), the MIC80 was 32 µg/mL (≈ 53.4 µM) with Candida albicans; 8 µg/mL (≈ 13.3 µM) with Candida parapsilosis; 32 µg/mL (≈ 53.4 µM) with Cryptococcus neoformans; above 64 µg/mL with Candida tropicalis; 8 µg/mL (≈ 13.3 µM) against Pichia kudriavzevii; 16 µg/mL (≈ 26.7 µM) in the test with Nakaseomyces glabratus.

With `O=[N+]([O-])c1cccc(/C=N/c2ccc(N3CCN(CC(O)(Cn4cncn4)c4ccc(F)cc4F)CC3)cc2)c1` (stereo not drawn), the MIC80 was 64 µg/mL (≈ 117 µM) in the test on Candida albicans; 4 µg/mL (≈ 7.31 µM) in the test on Candida parapsilosis; 16 µg/mL (≈ 29.2 µM) in the test on Cryptococcus neoformans; above 64 µg/mL in the test on Candida tropicalis; 8 µg/mL (≈ 14.6 µM) with Pichia kudriavzevii; 4 µg/mL (≈ 7.31 µM) against Nakaseomyces glabratus.

Take `OC(CN1CCN(c2ccc(/N=C/c3ccc(F)cc3)cc2F)CC1)(Cn1cncn1)c1ccc(F)cc1F` (stereo not drawn): the MIC80 is 4 µg/mL (≈ 7.43 µM) against Candida albicans; 32 µg/mL (≈ 59.4 µM) against Candida parapsilosis; 8 µg/mL (≈ 14.9 µM) against Cryptococcus neoformans; above 64 µg/mL in the test on Candida tropicalis; 8 µg/mL (≈ 14.9 µM) in the test on Pichia kudriavzevii; 8 µg/mL (≈ 14.9 µM) in the test with Nakaseomyces glabratus.

On to `OC(CN1CCN(c2ccc(/N=C/c3ccc4c(c3)OCO4)cc2)CC1)(Cn1cncn1)c1ccc(F)cc1F` (stereo not drawn), for which the MIC80 in the test with Candida albicans was 16 µg/mL (≈ 29.3 µM); against Candida parapsilosis, 2 µg/mL (≈ 3.66 µM); against Cryptococcus neoformans, 32 µg/mL (≈ 58.5 µM); in the test on Candida tropicalis, above 64 µg/mL; in the test on Pichia kudriavzevii, 4 µg/mL (≈ 7.32 µM); against Nakaseomyces glabratus, 16 µg/mL (≈ 29.3 µM).

With `OC(CN1CCN(c2ccc(/N=C/c3ccc(OCc4ccccc4)cc3)cc2)CC1)(Cn1cncn1)c1ccc(F)cc1F` (stereo not drawn), the MIC80 against Candida albicans is 64 µg/mL (≈ 105 µM); in the test with Candida parapsilosis, above 64 µg/mL; against Cryptococcus neoformans it was 16 µg/mL (≈ 26.3 µM); with Candida tropicalis, above 64 µg/mL; against Pichia kudriavzevii it was 8 µg/mL (≈ 13.1 µM); in the test on Nakaseomyces glabratus, 32 µg/mL (≈ 52.6 µM).

As to `OC(Cn1cncn1)(Cn1cncn1)c1ccc(F)cc1F` [FLUCONAZOLE], the MIC80 turned out to be 1 µg/mL (≈ 3.27 µM) in the test with Candida albicans; 4 µg/mL (≈ 13.1 µM) with Candida parapsilosis; 32 µg/mL (≈ 104 µM) in the test with Cryptococcus neoformans; 64 µg/mL (≈ 209 µM) with Candida tropicalis; 8 µg/mL (≈ 26.1 µM) against Pichia kudriavzevii; 8 µg/mL (≈ 26.1 µM) with Nakaseomyces glabratus.

Take `OC(CN1CCN(c2ccc(/N=C/c3ccc(OCc4cccc(Cl)c4)cc3)cc2)CC1)(Cn1cncn1)c1ccc(F)cc1F` (stereo not drawn): the MIC80 in the test with Candida albicans was above 64 µg/mL; against Candida parapsilosis it was 16 µg/mL (≈ 24.9 µM); in the test with Cryptococcus neoformans it was 64 µg/mL (≈ 99.5 µM); with Candida tropicalis, above 64 µg/mL; against Pichia kudriavzevii, 32 µg/mL (≈ 49.8 µM); in the test with Nakaseomyces glabratus, 2 µg/mL (≈ 3.11 µM).

As for `Cc1ccc(/C=N/c2ccc(N3CCN(CC(O)(Cn4cncn4)c4ccc(F)cc4F)CC3)cc2)cc1` (stereo not drawn), the MIC80 is 1 µg/mL (≈ 1.94 µM) in the test with Candida albicans; 2 µg/mL (≈ 3.87 µM) with Candida parapsilosis; above 64 µg/mL against Cryptococcus neoformans; above 64 µg/mL with Candida tropicalis; 4 µg/mL (≈ 7.74 µM) in the test with Pichia kudriavzevii; 16 µg/mL (≈ 31 µM) against Nakaseomyces glabratus.

For the molecule `OC(CN1CCN(c2ccc(/N=C/c3ccc(Cl)cc3)cc2F)CC1)(Cn1cncn1)c1ccc(F)cc1F` (stereo not drawn), the MIC80 with Candida albicans is 16 µg/mL (≈ 28.8 µM); against Candida parapsilosis, 16 µg/mL (≈ 28.8 µM); in the test on Cryptococcus neoformans it was 32 µg/mL (≈ 57.7 µM); against Candida tropicalis, above 64 µg/mL; with Pichia kudriavzevii it was 16 µg/mL (≈ 28.8 µM); against Nakaseomyces glabratus it was 32 µg/mL (≈ 57.7 µM).

`OC(CN1CCN(c2ccc(/N=C/c3ccc(Cl)cc3Cl)cc2)CC1)(Cn1cncn1)c1ccc(F)cc1F` (stereo not drawn): the MIC80 is above 64 µg/mL in the test with Candida albicans; 8 µg/mL (≈ 14 µM) in the test on Candida parapsilosis; 64 µg/mL (≈ 112 µM) against Cryptococcus neoformans; above 64 µg/mL in the test on Candida tropicalis; 8 µg/mL (≈ 14 µM) against Pichia kudriavzevii; 8 µg/mL (≈ 14 µM) in the test on Nakaseomyces glabratus.
